The test system of assay [1] is Small cell lung cancer cell line. Kind of assay: Compound was tested for the inhibition of small cell lung cancer. Type of assay: functional, cell-based. The settings on record: Homo sapiens. In outline:
(§1)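 Human leukemia and solid tumor cells in culture were exposed to compound for 48 h. Viability was scored by trypan blue dye exclusion. IC50 (50% inhibition) was estimated from response curves of three separate experiments.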

A further assay deals with HL-60. Description: Compound was tested for the inhibition of human HL60 Leukemia. Type of assay: functional, cell-based. The method, boiled down:
as §1

In the next assay the test system is NSCLC. Description: Compound was tested for the inhibition of non- small cell lung cancer. To be noted: Homo sapiens. Type of assay: functional, cell-based. In outline: as §1
Another assay concerns Glioblastoma cell line. Description: Compound was tested for the inhibition of glioblastoma. Type of assay: functional, cell-based. To be noted: Homo sapiens. In outline:
as §1

A further assay concerns CML/BC. Description: Compound was tested for the inhibition of CML/BC(chronic myeloid leukemia, blast crisis). Type of assay: functional, cell-based. The settings on record: Homo sapiens. The method, boiled down:
as §1

For the next assay, the system named is AMML. Description: Compound was tested for the inhibition of AMML (acute myelomonocytic leukemia). Type of assay: functional, cell-based. The settings on record: Homo sapiens. The method, boiled down: as §1
Assay [2] relates to L1210. Description: Antitumor activity was determined against the ip implanted L1210 leukemia in mice by median survival time at 131 adn 258 mg/kg (treatment of 1qd schedule) dosage; 8.0/8.0. To be noted: route intraperitoneal.
The subject of assay [3] is L1210. Kind of assay: Antitumor activity against the ip implanted L1210 leukemia in mice expressed as optimal dose (1-5qd treatment schedule) required to produce greatest increase in life span was determined. Type of assay: functional, Mus musculus. In outline: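 DBA/2J mice, groups of 6 (23-28 g), were inoculated ip with 1 × 10^6 L1210 cells on day 0. Dosing was ip from 24 h, in 0.9% NaCl with 0.5% Tween-80 (sonicated solution or suspension). Mice were observed daily until death or day 45. Median survival T/C followed NCI protocols, and ILS = (T/C − 1) × 100. Active range means doses giving ILS ≥25%; optimal dose means greatest ILS.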

Assay [4] deals with L1210. Description: Antitumor activity was determined against the ip implanted L1210 leukemia in mice by change in […] at 131 and 258 mg/kg (treatment of 1qd schedule) dosage. Type of assay: functional, Mus musculus. To be noted: route intraperitoneal. In outline: (§2)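 DBA/2J mice, 6 per group (wt 23-28 g), inoculated ip with 1×10^6 L1210 cells on day 0. Treatment was given ip in 0.9% NaCl with 0.5% Tween-80, starting 24 h later. Weight change was taken on day 8. Mice were observed daily until death or 45 days. Median survival T/C and %ILS = (T/C − 1) × 100 came from survivors per NCI protocols, and 45-day survivors were counted.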

The subject of assay [5] is L1210. Kind of assay: Antitumor activity was determined against the ip implanted L1210 leukemia in mice by percent increase in life span at 26 and 51 mg/kg (treatment of 1-5qd schedule) dosage. Type of assay: functional, Mus musculus. The settings on record: route intraperitoneal. In outline:
(§3)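 DBA/2J mice in groups of 6 (wt 23-28 g) were inoculated ip with 1×10^6 L1210 cells on day 0. Dosing was ip from 24 h, in 0.9% NaCl with 0.5% Tween-80 (conjugates sonicated), across a range of doses. Mice were observed daily until death or 45 days. Median T/C was computed from survivors per NCI protocols, and ILS = (T/C − 1)×100.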

Assay [6] relates to L1210. Kind of assay: Antitumor activity was determined against the ip implanted L1210 leukemia in mice by range in survival days at 26 and 51 mg/kg (treatment of 1-5qd schedule) dosage; Range is 11-12. Type of assay: functional, Mus musculus. To be noted: route intraperitoneal. In outline: (§4)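 DBA/2J mice, 23-28 g, in groups of 6, were inoculated ip with 1×10^6 L1210 cells on day 0. Dosing was ip starting 24 h later on the stated daily schedules. Conjugates were given as sonicated solutions and reference prodrugs as suspensions in 0.9% NaCl with 0.5% Tween-80. Mice were observed daily until death or 45 days. Median survival T/C was calculated from survivors per NCI protocols.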

The subject of assay [7] is L1210. Description: Antitumor activity was determined against the ip implanted L1210 leukemia in mice by percent increase in life span at 131 and 258 mg/kg (treatment of 1qd schedule) dosage. Type of assay: functional, Mus musculus. To be noted: route intraperitoneal. In outline: as §3
Assay [8] deals with L1210. Kind of assay: Antitumor activity was determined against the ip implanted L1210 leukemia in mice by 45-day survivors in mice at 131 and 258 mg/kg (treatment of 1qd schedule) dosage. Type of assay: functional, Mus musculus. The settings on record: route intraperitoneal. In outline:
as §3

Assay [9] deals with L1210. Description: Antitumor activity was determined against the ip implanted L1210 leukemia in mice by 45-day survivors in mice at 26 and 51 mg/kg (treatment of 1-5qd schedule) dosage. The settings on record: route intraperitoneal. Type of assay: functional, Mus musculus. The method, boiled down: as §3
Assay [10] deals with L1210. Description: Antitumor activity was determined against the ip implanted L1210 leukemia in mice by range in survival days at 131 and 258 mg/kg (treatment of 1qd schedule) dosage; Range is 8-9. The settings on record: route intraperitoneal. Type of assay: functional, Mus musculus. In outline:
as §4

Assay [11] deals with L1210. Kind of assay: Antitumor activity was determined against the ip implanted L1210 leukemia in mice by change in […] at 26 and 51 mg/kg (treatment of 1-5qd schedule) dosage. Type of assay: functional, Mus musculus. The settings on record: route intraperitoneal. The method, boiled down: as §2
Assay [12] deals with L1210. Kind of assay: Antitumor activity was determined against the ip implanted L1210 leukemia in mice by median survival time at 26 and 51 mg/kg (treatment of 1-5qd schedule) dosage; 11.0/8.0. To be noted: route intraperitoneal.

“And” between values parts separate entries of the source, which are not always exact repeats. Equal entries are not always repeated.

On to `CCCCCCCCCCCCCCCCCCOCC(COP(=O)([O-])OCC[N+](C)(C)C)OC.Nc1ccn([C@@H]2O[C@H](CO)[C@@H](O)[C@@H]2O)c(=O)n1` (configuration not stated), for which the IC50 (commonly the concentration needed to halve the response being measured) in [1] amounted to 38 µM; in the assay on HL-60 it was 0.26 µM; with NSCLC it was 34 µM; in the assay on Glioblastoma cell line it was 27 µM; with CML/BC, 0.25 µM; in the assay on AMML, 1.35 µM.
As to `CCCCCCCCCCCCCCCCOCC(COP(=O)(O)O)OC(=O)CCCCCCCCCCCCCCC.Nc1ccn([C@@H]2O[C@H](COP(=O)(O)O)[C@@H](O)[C@@H]2O)c(=O)n1` (racemic), the median survival time was found to be 8 days with L1210 [2] and 11 days in the assay on L1210 [12]. In addition, the Optimal dose in the assay with L1210 [3] was 26 mg and 51 mg. The Weight change in the assay on L1210 [4] is -0.8 g mouse-1; with L1210 [11] it was 1.1 g mouse-1. Moreover, the ILS is reported as 38 in the assay on L1210 [5] and 0 in the assay on L1210 [7]. The Range with L1210 [6] is recorded as 11; in the assay with L1210 [10], 8. Further, the Survivors in the assay with L1210 [8] and with L1210 [9] was 0 in each case.

Values taken from ChEMBL document CHEMBL1123247, “Nucleoside conjugates. 7. Synthesis and antitumor activity of 1-beta-D-arabinofuranosylcytosine conjugates of ether lipids” (J Med Chem, 1986).
